According to ChEMBL document CHEMBL1128223 (J Med Chem, 1995):

What was measured:
[1] = test system: HT-29; assay: Cytotoxicity was determined in vitro in HT-29 cells(colon) of human tumor cell lines by using MTT assay; type: functional, cell-based
Outline: (§1)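 MTT microculture tetrazolium assay. Cells grown in α-MEM with 15% heat-inactivated FBS, glutamine, pyruvate, insulin and nonessential amino acids at 37 °C, 5% CO2. Seeded at 1500–4000 cells/well and allowed to adhere overnight. Exposed to compound for 48 h, then fresh medium for 48 h, quadruplicate per concentration. MTT 4 h, dye extracted in DMSO, A570 read. IC50 (50% cell kill) from four-parameter logistic fit.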

[2] = test system: LOX IMVI; assay: Cytotoxicity was determined in vitro in LOX cells (melanoma) of human tumor cell lines by using MTT assay; type: functional, cell-based
Outline: (§2)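 Cells grown in α-MEM with 15% heat-inactivated FBS, 2 mM L-glutamine, 1 mM pyruvate, insulin and nonessential amino acids at 37 °C, 5% CO2. Seeded at 1500–4000 cells/well and allowed to adhere overnight. Exposed to compound for 48 h, then to fresh medium for 48 h, in quadruplicate per concentration. MTT for 4 h, dye extracted in DMSO, A570 read. IC50 (50% cell kill) from four-parameter logistic fit.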

[3] = test system: SK-OV-3; assay: Cytotoxicity was determined in vitro in SK-OV-3 cells (ovarian) of human tumor cell lines by using MTT assay; type: functional, cell-based; outline: as §1
[4] = test system: SK-VLB; assay: Cytotoxicity was determined in vitro in SKVLB cells(ovarian with upregulated MDRp-glycoprotein) of human tumor cell lines by using MTT assay; type: functional, cell-based; outline: as §1
[5] = test system: T47D; assay: Cytotoxicity was determined in vitro in T47D cells(breast) of human tumor cell lines by using MTT assay; type: functional, cell-based; outline: as §2
[6] = test system: HT-29; assay: In vivo efficacy of tumor growth ratio(T/B) of compound was calculated by using the HT-29 Human colon Xenograft model in mice at a dose of 7 mg/kg; type: functional
Outline: (§3)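 Female nu/nu mice (18–24 g) given 10^6 HT29 cells subcutaneously in the left axillary flank. Grouped at 6 per dose with matched body weight and palpable tumor of about 150 mm². Compound in 0.1 M sodium acetate pH 5, 0.2 mL s.c., twice weekly for 5 weeks. Volume = length × width²/2 by calipers. T/B = end-of-treatment mean volume divided by initial mean volume.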

[7] = test system: Mus musculus; assay: The body weight loss was measured in mice in vivo by using the HT-29 Human colon Xenograft model at a dose of 11 mg/kg; type: functional
Outline: (§4)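 HT29 subcutaneous flank xenografts in female nu/nu mice, 6 per group. Compound in 0.1 M acetate buffer pH 5, 0.2 mL s.c., twice weekly for 5 weeks. Body weight monitored twice weekly. Value is group mean body weight loss, with ≥30% loss considered lethal. Dose ceiling set beforehand by dose-ranging in naive mice on the same schedule.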

[8] = test system: Mus musculus; assay: The body weight loss was measured in mice in vivo by using the HT-29 Human colon Xenograft model at a dose of 5 mg/kg; type: functional; outline: as §4
[9] = test system: Mus musculus; assay: The body weight loss was measured in mice in vivo by using the HT-29 Human colon Xenograft model at a dose of 7 mg/kg; type: functional; outline: as §4
[10] = test system: Mus musculus; assay: The body weight loss was measured in mice in vivo by using the HT-29 Human colon Xenograft model at a dose of 9 mg/kg; type: functional; outline: as §4
[11] = test system: Mus musculus; assay: In vivo efficacy of tumor growth ratio(T/B) of compound was calculated by using the HT-29 Human colon Xenograft model in mice at a dose of 5 mg/kg; type: functional; outline: as §3
[12] = test system: Mus musculus; assay: In vivo efficacy of tumor growth ratio(T/B) of compound was calculated by using the HT-29 Human colon Xenograft model in mice at a dose of 9 mg/kg; type: functional; outline: as §3
[13] = test system: Mus musculus; assay: The no. of deaths of mice(infected with HT-29 cells) was reported at a dose of 5 mg/kg; type: functional
Outline: (§5)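 HT29 s.c. xenografts in female nu/nu mice, 6 per group. Compound given s.c. in 0.1 M sodium acetate pH 5, twice weekly for 5 weeks. Body weights monitored; mean body weight loss and deaths recorded per dose group. Dose range included the highest dose from a dose-ranging study in naive mice, in which ≥30% weight loss was considered lethal.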

[14] = test system: Mus musculus; assay: The no. of deaths of mice(infected with HT-29 cells) was reported at a dose of 7 mg/kg; type: functional; outline: as §5
[15] = test system: Mus musculus; assay: (§6) The no. of deaths of mice(infected with HT-29 cells) was reported at a dose of 9 mg/kg; type: ADME, organism-based; parameters: dose 9 mg/kg; settings: in vivo; outline: as §5
[16] = test system: Mus musculus; assay: In vivo efficacy of tumor growth ratio(T/B) of compound was calculated by using the HT-29 Human colon Xenograft model in mice at a dose of 11 mg/kg; type: functional; outline: as §3
[17] = test system: Mus musculus; assay: The no. of deaths of mice(infected with HT-29 cells) was reported at a dose of 11 mg/kg; type: functional; outline: as §5
[18] = test system: Mus musculus; assay: The body weight loss was measured in mice in vivo by using the HT-29 Human colon Xenograft model at a dose of 12 mg/kg; type: functional; outline: as §4
[19] = test system: Mus musculus; assay: The body weight loss was measured in mice in vivo by using the HT-29 Human colon Xenograft model at a dose of 3 mg/kg; type: functional; outline: as §5
[20] = test system: Mus musculus; assay: The body weight loss was measured in mice in vivo by using the HT-29 Human colon Xenograft model at a dose of 6 mg/kg; type: functional; outline: as §4
[21] = test system: Mus musculus; assay: In vivo efficacy of tumor growth ratio(T/B) of compound was calculated by using the HT-29 Human colon Xenograft model in mice at a dose of 6 mg/kg; type: functional; outline: as §3
[22] = test system: Mus musculus; assay: The no. of deaths of mice(infected with HT-29 cells) was reported at a dose of 12 mg/kg; type: ADME, organism-based; parameters: dose 12 mg/kg; settings: in vivo; outline: as §5
[23] = test system: Mus musculus; assay: The no. of deaths of mice(infected with HT-29 cells) was reported at a dose of 3 mg/kg; type: functional; outline: as §5
[24] = test system: Mus musculus; assay: The no. of deaths of mice(infected with HT-29 cells) was reported at a dose of 6 mg/kg; type: functional; outline: as §5
[25] = test system: Mus musculus; assay: as §6; type: functional; outline: as §5
[26] = test system: Mus musculus; assay: In vivo efficacy of tumor growth ratio(T/B) of compound was calculated by using the HT-29 Human colon Xenograft model in mice at a dose of 3 mg/kg; type: functional
Outline: (§7)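 Female nu/nu mice, 10⁶ HT29 cells implanted subcutaneously in the flank. Groups of 6 started at about 150 mm2 palpable tumor. Compound in 0.1 M sodium acetate pH 5 given s.c. twice weekly for 5 weeks. Tumor volume from calipers as length × width²/2. T/B is mean volume at end of treatment divided by mean initial volume.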

[27] = test system: Mus musculus; assay: In vivo efficacy of tumor growth ratio(T/B) of compound was calculated by using the HT-29 Human colon Xenograft model in mice at a dose of 12 mg/kg; type: functional; outline: as §3
[28] = MDR ratio as the ratio of IC50 value against SKVLB to that of SKOV3,; type: functional
[29] = test system: Mus musculus; assay: The body weight loss was measured in mice in vivo by using the HT-29 Human colon Xenograft model at a dose of 1 mg/kg; type: functional; outline: as §5
[30] = test system: Mus musculus; assay: The body weight loss was measured in mice in vivo by using the HT-29 Human colon Xenograft model at a dose of 2 mg/kg; type: functional; outline: as §5
[31] = test system: Mus musculus; assay: The body weight loss was measured in mice in vivo by using the HT-29 Human colon Xenograft model at a dose of 4 mg/kg; type: functional; outline: as §5
[32] = test system: Mus musculus; assay: The no. of deaths of mice(infected with HT-29 cells) was reported at a dose of 1 mg/kg; type: functional; outline: as §5
[33] = test system: Mus musculus; assay: The no. of deaths of mice(infected with HT-29 cells) was reported at a dose of 2 mg/kg; type: functional; outline: as §5
[34] = test system: Mus musculus; assay: The no. of deaths of mice(infected with HT-29 cells) was reported at a dose of 4 mg/kg; type: functional; outline: as §5
[35] = test system: Mus musculus; assay: In vivo efficacy of tumor growth ratio(T/B) of compound was calculated by using the HT-29 Human colon Xenograft model in mice at a dose of 2 mg/kg; type: functional; outline: as §7
[36] = test system: Mus musculus; assay: In vivo efficacy of tumor growth ratio(T/B) of compound was calculated by using the HT-29 Human colon Xenograft model in mice at a dose of 4 mg/kg; type: functional; outline: as §7
[37] = test system: Mus musculus; assay: In vivo efficacy of tumor growth ratio(T/B) of compound was calculated by using the HT-29 Human colon Xenograft model in mice at a dose of 1 mg/kg; type: functional; outline: as §7

SMILES	IC50 [1]	IC50 [2]	IC50 [3]	IC50 [4]	IC50 [5]	BW loss [10]	Efficacy [12]	BW loss [19]	Deaths [23]	Efficacy [26]	MDR ratio [28]	other results
CC[C@@]1(O)C(=O)OCc2c1cc1n(c2=O)Cc2cc3ccccc3nc2-1 [CAMPTOTHECIN]	0.046 µM	0.048 µM	0.037 µM	0.041 µM	0.207 µM							
CC[C@@]1(O)C(=O)OCc2c1cc1n(c2=O)Cc2cc3c(CN(C)C)c(O)ccc3nc2-1 [TOPOTECAN]	0.025 µM	0.005 µM	0.044 µM	0.149 µM	0.104 µM	17%	4.3					Efficacy [6]: 7; BW loss [7]: 23%; BW loss [8]: 15%; BW loss [9]: 11%; Efficacy [11]: 8.6; Deaths [13]: 0; Deaths [14]: 0; Deaths [15]: 2; Efficacy [16]: 2.9; Deaths [17]: 0
CC[C@@]1(O)C(=O)OCc2c1cc1n(c2=O)Cc2c-1nc1cc3c(cc1c2CN1CCN(C)CC1)OCCO3.O=C(O)C(F)(F)F	0.006 µM	0.001 µM	0.016 µM	0.102 µM	0.038 µM	7%	0.8	8%	0	5.5	6	BW loss [18]: 22%; BW loss [20]: 5%; Efficacy [21]: 1.6; Deaths [22]: 2; Deaths [24]: 0; Deaths [25]: 0; Efficacy [27]: 0.4
COc1cccc2c1C(=O)c1c(O)c3c(c(O)c1C2=O)C[C@@](O)(C(=O)CO)C[C@@H]3O[C@H]1C[C@H](N)[C@H](O)[C@H](C)O1 [DOXORUBICIN]	0.331 µM	0.042 µM	0.036 µM	5.65 µM	0.072 µM						160	
CC[C@@]1(O)C(=O)OCc2c1cc1n(c2=O)Cc2c-1nc1cc3c(cc1c2CN1CCN(C)CC1)OCO3.O=C(O)C(F)(F)F	0.002 µM	0.0005 µM	0.004 µM	0.017 µM	0.03 µM			12%	0	0.9		BW loss [29]: 11%; BW loss [30]: 8%; BW loss [31]: 20%; Deaths [32]: 0; Deaths [33]: 0; Deaths [34]: 0; Efficacy [35]: 1.7; Efficacy [36]: 0.6; Efficacy [37]: 6.4
CC[C@@]1(O)C(=O)OCc2c1cc1n(c2=O)Cc2c-1nc1cc3c(cc1c2CCl)OCCO3	0.013 µM		0.004 µM	0.008 µM							2	
